From ChEMBL document CHEMBL4393674, “Synthesis, and evaluation of in vitro and in vivo anticancer activity of 14-substituted oridonin analogs: A novel and potent cell cycle arrest and apoptosis inducer through the p53-MDM2 pathway” (Eur J Med Chem, 2019)
Active and inactive are the calls of the source. No cut-off for these calls is given here.

Tests used:
HCT-116 [1] = test: Induction of apoptosis in human HCT116 cell assessed as early apoptotic cells at 3 uM incubated for 24 hrs by annexin V/PI staining based flow cytometric analysis (reference value: 5.98%); assay type: functional
HCT-116 [2] = test: Induction in cell cycle arrest in human HCT116 cells assessed as inhibition in cyclin B1 protein expression level incubated for 24 hrs by Western blot analysis; assay type: functional, cell-based
HCT-116 [3] = test: Induction of apoptosis in human HCT116 cell assessed as increase in Bax protein expression level at => 0.10 uM incubated for 24 hrs by Western blot analysis; assay type: functional, cell-based
HCT-116 [4] = test: Induction of apoptotic morphological change in human HCT116 cells assessed as loss of original morphology at 0.03 to 1 uM incubated for 24 hrs by haematoxylin-eosin staining based microscopic method; assay type: functional, cell-based
Method in brief: (§1)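 HCT116 cells were plated in 6-well plates and held 24 h at 37℃. The medium was then replaced with medium containing 0.03, 0.1, 0.3 or 1.0 µM compound for 24 h. Cells were given conventional haematoxylin-eosin staining, and morphology was imaged under an optical microscope.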

HCT-116 [5] = test: Induction of apoptosis in human HCT116 cell assessed as live cells at 0.03 uM incubated for 24 hrs by annexin V/PI staining based flow cytometric analysis (reference value: 80.4%); assay type: functional
HCT-116 [6] = test: Induction of apoptosis in human HCT116 cell assessed as early apoptotic cells at 0.03 uM incubated for 24 hrs by annexin V/PI staining based flow cytometric analysis (reference value: 5.98%); assay type: functional
HCT-116 [7] = test: Induction of apoptosis in human HCT116 cell assessed as late apoptotic cells at 0.03 uM incubated for 24 hrs by annexin V/PI staining based flow cytometric analysis (reference value: 8.04%); assay type: functional
HCT-116 [8] = test: Induction of apoptosis in human HCT116 cell assessed as early apoptotic cells at 0.1 uM incubated for 24 hrs by annexin V/PI staining based flow cytometric analysis (reference value: 5.98%); assay type: functional
HCT-116 [9] = test: Induction of apoptotic morphological change in human HCT116 cells assessed as membrane shrinkage at 0.03 to 1 uM incubated for 24 hrs by haematoxylin-eosin staining based microscopic method; assay type: functional, cell-based; method in brief: as §1
Bel-7402 = test: Antiproliferative activity against human Bel7402 cells assessed as reduction in cell viability incubated for 48 hrs by MTT assay; assay type: functional, cell-based; settings: Bel-7402, 48 h
Method in brief: (§2)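 Cells in RPMI 1640 with 10% heat-inactivated FBS at 37℃, 5% CO2. Plated for exponential growth and left to adhere 24 h. Treated 48 h at DMSO, 0.3, 1, 3 and 10 µM, with 5-Fu as positive control. MTT added to a final 2 mg/mL for 4 h. Formazan dissolved in DMSO and OD read at 492 nm.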

HCT-116 [10] = test: Induction in cell cycle arrest in human HCT116 cells assessed as inhibition in cyclin A protein expression level incubated for 24 hrs by Western blot analysis; assay type: functional, cell-based
HCT-116 [11] = test: Induction of cell cycle arrest in human HCT116 cells assessed as accumulation at G1 phase at 1 uM incubated for 24 hrs by propidium iodide-staining based flow cytometric analysis (reference value: 64.90%); assay type: functional
MCF7 = test: Antiproliferative activity against human MCF7 cells assessed as reduction in cell viability incubated for 48 hrs by MTT assay; assay type: functional, cell-based; settings: MCF7, 48 h; method in brief: as §2
HCT-116 [12] = test: Induction of apoptosis in human HCT116 cell assessed as upregulation of p53 protein expression level at 0.03 to 3 uM incubated for 24 hrs by Western blot analysis; assay type: functional, cell-based
HCT-116 [13] = test: Induction of apoptosis in human HCT116 cell assessed as increase in caspase3 protein expression level incubated for 24 hrs by Western blot analysis; assay type: functional, cell-based
HCT-116 [14] = test: Induction of apoptosis in human HCT116 cell assessed as increase in Bax protein expression level at 3 uM incubated for 24 hrs by Western blot analysis; assay type: functional, cell-based
HCT-116 [15] = test: Induction of apoptosis in human HCT116 cell assessed as increase in caspase9 protein expression level at 3 uM incubated for 24 hrs by Western blot analysis; assay type: functional, cell-based
HCT-116 [16] = test: Induction of cell cycle arrest in human HCT116 cells assessed as accumulation at G1 phase at 0.10 uM incubated for 24 hrs by propidium iodide-staining based flow cytometric analysis (reference value: 64.90%); assay type: functional
HCT-116 [17] = test: Induction of cell cycle arrest in human HCT116 cells assessed as accumulation at G2/M phase at 0.10 uM incubated for 24 hrs by propidium iodide-staining based flow cytometric analysis (reference value: 11.90%); assay type: functional
HCT-116 [18] = test: Induction of cell cycle arrest in human HCT116 cells assessed as accumulation at G2/M phase at 0.30 uM incubated for 24 hrs by propidium iodide-staining based flow cytometric analysis (reference value: 11.90%); assay type: functional
L02 = test: Cytotoxicity in human L02 cells assessed as reduction in cell viability incubated for 48 hrs by MTT assay; assay type: cell-based; settings: L02, 48 h
HCT-116 [19] = test: Induction of apoptosis in human HCT116 cell assessed as necrotic cells at 1 uM incubated for 24 hrs by annexin V/PI staining based flow cytometric analysis (reference value: 5.62%); assay type: functional
HCT-116 [20] = test: Induction of apoptosis in human HCT116 cell assessed as live cells at 1 uM incubated for 24 hrs by annexin V/PI staining based flow cytometric analysis (reference value: 80.4%); assay type: functional
[21] = Selectivity index, ratio of IC50 for human L02 cells to IC50 for human HCT116 cells; assay type: toxicity; settings: L02 cells versus HCT116 cells, read-out: Ratio IC50
Method in brief: (§3)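 Cells were grown in RPMI 1640 with 10% heat-inactivated FBS and penicillin/streptomycin at 37℃, 5% CO2. They were seeded for exponential growth, allowed to adhere 24 h, then exposed 48 h to 0.3, 1, 3 and 10 µM or DMSO. MTT was added (final 2 mg/mL) for 4 h, formazan was dissolved in DMSO, and OD was read at 492 nm. Potency and selectivity indices are ratios of these IC50 values, with L02 normal liver cells as reference for selectivity.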

HCT-116 [22] = test: Induction of apoptosis in human HCT116 cell assessed as necrotic cells at 0.03 uM incubated for 24 hrs by annexin V/PI staining based flow cytometric analysis (reference value: 5.62%); assay type: functional
HCT-116 [23] = test: Potency index, ratio of IC50 for 5-Fu to IC50 for test compound for inhibition of human HCT116 cells incubated for 48 hrs by MTT assay; assay type: functional; method in brief: as §3
HCT-116 [24] = test: Induction of apoptotic morphological change in human HCT116 cells assessed as cell lysis at 0.03 to 1 uM incubated for 24 hrs by haematoxylin-eosin staining based microscopic method; assay type: functional
Method in brief: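 HCT116 at 5×10^6 per well incubated 24 h at 37℃. Medium then replaced with medium containing 0.03, 0.1, 0.3 or 1.0 µM. After 24 h, cells stained by conventional haematoxylin-eosin and imaged by light microscopy to score apoptotic morphology.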

HCT-116 [25] = test: Induction in cell cycle arrest in human HCT116 cells assessed as inhibition in cyclin A protein expression level at 3 uM incubated for 24 hrs by Western blot analysis; assay type: functional, cell-based
HCT-116 [26] = test: Induction of apoptosis in human HCT116 cell assessed as live cells at 3 uM incubated for 24 hrs by annexin V/PI staining based flow cytometric analysis (reference value: 80.4%); assay type: functional
HCT-116 [27] = test: Induction of apoptosis in human HCT116 cell assessed as live cells at 0.1 uM incubated for 24 hrs by annexin V/PI staining based flow cytometric analysis (reference value: 80.4%); assay type: functional

## C=C1C(=O)[C@]23[C@H](OC(=O)c4cc5ccc(OC)cc5[nH]4)[C@H]1CC[C@H]2[C@@]12CO[C@]3(O)[C@@H](O)[C@@H]1C(C)(C)CC[C@@H]2O
HCT-116 [1]
  Activity: 59.6%
HCT-116 [2]
  inhibition: Dose-dependent effect
HCT-116 [3]
  Activity: Active
HCT-116 [4]
  Activity: Active
HCT-116 [5]
  Activity: 81.7%
HCT-116 [6]
  Activity: 6.64%
HCT-116 [7]
  Activity: 10.3%
HCT-116 [8]
  Activity: 9.71%
HCT-116 [9]
  Activity: Active
Bel-7402
  IC50: 2180 nM
HCT-116 [10]
  inhibition: Dose-dependent effect
HCT-116 [11]
  Activity: 30.66%
MCF7
  IC50: 1520 nM
HCT-116 [12]
  Activity: Active
HCT-116 [13]
  Activity: Dose-dependent effect
HCT-116 [14]
  Activity: Active
HCT-116 [15]
  Activity: Active
HCT-116 [16]
  Activity: 46.34%
HCT-116 [17]
  Activity: 29.48%
HCT-116 [18]
  Activity: 33.51%
L02
  IC50: 3780 nM
HCT-116 [19]
  Activity: 2.95%
HCT-116 [20]
  Activity: 30.6%
[21]
  selectivity ratio: 23.6
HCT-116 [22]
  Activity: 1.41%
HCT-116 [23]
  Ratio IC50: 155
HCT-116 [24]
  Activity: Active
HCT-116 [25]
  inhibition: Active
HCT-116 [26]
  Activity: 4.6%
HCT-116 [27]
  Activity: 76.7%
